Measured values: ChEMBL document CHEMBL4689842, “EUbOPEN Chemogenomics Library wave 1” (2021)

Tested on: U2OS
Test: Multiplex assay against U2OS
Type: toxicity, cell-based
Conditions: human
Summary of the method: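 With compound added, live cells were imaged on a CQ1 microscope at 37°C and 5% CO2; staining with Hoechst33342, BioTracker Green Microtubule Cytoskeleton Dye, MitoTracker Red and Annexin V Alexa Fluor 680 had been done at seeding. The CellPathfinder machine-learning gating scheme split cells into Hoechst high-intensity objects or normal cells, normal cells into healthy, pyknosed or fragmented nuclei, and pyknosed cells into mitotic or apoptotic. The tubulin, mitochondrial-mass and membrane-permeability phenotypes are per cents of healthy-nucleus cells.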

[1] = 12 h, 1 µM, compound concentration 1 uM, replicate 1
[2] = 12 h, 1 µM, compound concentration 1 uM, replicate 2
[3] = 12 h, 10 µM, compound concentration 10 uM, replicate 1
[4] = 12 h, 10 µM, compound concentration 10 uM, replicate 2
[5] = 24 h, 1 µM, compound concentration 1 uM, replicate 1
[6] = 24 h, 1 µM, compound concentration 1 uM, replicate 2
[7] = 24 h, 10 µM, compound concentration 10 uM, replicate 1
[8] = 24 h, 10 µM, compound concentration 10 uM, replicate 2
[9] = 48 h, 1 µM, compound concentration 1 uM, replicate 1
[10] = 48 h, 1 µM, compound concentration 1 uM, replicate 2
[11] = 48 h, 10 µM, compound concentration 10 uM, replicate 1
[12] = 48 h, 10 µM, compound concentration 10 uM, replicate 2

Cc1c(P(=S)(c2ccccc2)c2ccccc2)n2ccccc2[n+]1C/C=C/c1ccccc1.[Br-]
Population Apoptotic (%) [1]: 54%
Population Fragmented Nuclei (%) [1]: 21%
Population Healthy Nuclei (%) [1]: 69%
Population Hoechst High Intensity Objects (%) [1]: 5%
Population Membrane Permeable-Phenotype (%) [1]: 13%
Population Mitochondria Different-Phenotype (%) [1]: 35%
Population Mitotic Cells (%) [1]: 45%
Population Normal (%) [1]: 94%
Population Pyknosed Nuclei (%) [1]: 9%
Population Tubulin-Different-Phenotype (%) [1]: 26%
Total Cell Count [1]: 133
Population Apoptotic (%) [2]: 75%
Population Fragmented Nuclei (%) [2]: 50%
Population Healthy Nuclei (%) [2]: 45%
Population Hoechst High Intensity Objects (%) [2]: 22%
Population Membrane Permeable-Phenotype (%) [2]: 10%
Population Mitochondria Different-Phenotype (%) [2]: 50%
Population Mitotic Cells (%) [2]: 25%
Population Normal (%) [2]: 77%
Population Pyknosed Nuclei (%) [2]: 4%
Population Tubulin-Different-Phenotype (%) [2]: 31%
Total Cell Count [2]: 93
Population Apoptotic (%) [3]: 89%
Population Fragmented Nuclei (%) [3]: 28%
Population Healthy Nuclei (%) [3]: 9%
Population Hoechst High Intensity Objects (%) [3]: 21%
Population Membrane Permeable-Phenotype (%) [3]: 88%
Population Mitochondria Different-Phenotype (%) [3]: 100%
Population Mitotic Cells (%) [3]: 10%
Population Normal (%) [3]: 78%
Population Pyknosed Nuclei (%) [3]: 61%
Population Tubulin-Different-Phenotype (%) [3]: 100%
Total Cell Count [3]: 121
Population Apoptotic (%) [4]: 94%
Population Fragmented Nuclei (%) [4]: 21%
Population Healthy Nuclei (%) [4]: 10%
Population Hoechst High Intensity Objects (%) [4]: 8%
Population Membrane Permeable-Phenotype (%) [4]: 83%
Population Mitochondria Different-Phenotype (%) [4]: 83%
Population Mitotic Cells (%) [4]: 5%
Population Normal (%) [4]: 91%
Population Pyknosed Nuclei (%) [4]: 68%
Population Tubulin-Different-Phenotype (%) [4]: 83%
Total Cell Count [4]: 108
Population Apoptotic (%) [5]: 55%
Population Fragmented Nuclei (%) [5]: 12%
Population Healthy Nuclei (%) [5]: 73%
Population Hoechst High Intensity Objects (%) [5]: 5%
Population Membrane Permeable-Phenotype (%) [5]: 12%
Population Mitochondria Different-Phenotype (%) [5]: 18%
Population Mitotic Cells (%) [5]: 45%
Population Normal (%) [5]: 94%
Population Pyknosed Nuclei (%) [5]: 13%
Population Tubulin-Different-Phenotype (%) [5]: 12%
Total Cell Count [5]: 174
Population Apoptotic (%) [6]: 75%
Population Fragmented Nuclei (%) [6]: 55%
Population Healthy Nuclei (%) [6]: 40%
Population Hoechst High Intensity Objects (%) [6]: 33%
Population Membrane Permeable-Phenotype (%) [6]: 9%
Population Mitochondria Different-Phenotype (%) [6]: 31%
Population Mitotic Cells (%) [6]: 25%
Population Normal (%) [6]: 66%
Population Pyknosed Nuclei (%) [6]: 3%
Population Tubulin-Different-Phenotype (%) [6]: 15%
Total Cell Count [6]: 124
Population Fragmented Nuclei (%) [7]: 34%
Population Healthy Nuclei (%) [7]: 4%
Population Hoechst High Intensity Objects (%) [7]: 14%
Population Membrane Permeable-Phenotype (%) [7]: 75%
Population Mitochondria Different-Phenotype (%) [7]: 100%
Population Normal (%) [7]: 85%
Population Pyknosed Nuclei (%) [7]: 61%
Population Tubulin-Different-Phenotype (%) [7]: 100%
Total Cell Count [7]: 154
Population Apoptotic (%) [8]: 100%
Population Fragmented Nuclei (%) [8]: 23%
Population Healthy Nuclei (%) [8]: 38%
Population Hoechst High Intensity Objects (%) [8]: 26%
Population Membrane Permeable-Phenotype (%) [8]: 81%
Population Mitochondria Different-Phenotype (%) [8]: 81%
Population Mitotic Cells (%) [8]: 0%
Population Normal (%) [8]: 73%
Population Pyknosed Nuclei (%) [8]: 38%
Population Tubulin-Different-Phenotype (%) [8]: 81%
Total Cell Count [8]: 163
Population Fragmented Nuclei (%) [9]: 7%
Population Healthy Nuclei (%) [9]: 85%
Population Hoechst High Intensity Objects (%) [9]: 5%
Population Membrane Permeable-Phenotype (%) [9]: 3%
Population Mitochondria Different-Phenotype (%) [9]: 13%
Population Normal (%) [9]: 94%
Population Pyknosed Nuclei (%) [9]: 7%
Population Tubulin-Different-Phenotype (%) [9]: 11%
Total Cell Count [9]: 277
Population Apoptotic (%) [10]: 60%
Population Fragmented Nuclei (%) [10]: 42%
Population Healthy Nuclei (%) [10]: 49%
Population Hoechst High Intensity Objects (%) [10]: 25%
Population Membrane Permeable-Phenotype (%) [10]: 5%
Population Mitochondria Different-Phenotype (%) [10]: 21%
Population Mitotic Cells (%) [10]: 40%
Population Normal (%) [10]: 74%
Population Pyknosed Nuclei (%) [10]: 8%
Population Tubulin-Different-Phenotype (%) [10]: 8%
Total Cell Count [10]: 213
Population Fragmented Nuclei (%) [11]: 43%
Population Healthy Nuclei (%) [11]: 3%
Population Hoechst High Intensity Objects (%) [11]: 19%
Population Membrane Permeable-Phenotype (%) [11]: 66%
Population Mitochondria Different-Phenotype (%) [11]: 100%
Population Normal (%) [11]: 80%
Population Pyknosed Nuclei (%) [11]: 53%
Population Tubulin-Different-Phenotype (%) [11]: 100%
Total Cell Count [11]: 207
Population Apoptotic (%) [12]: 100%
Population Fragmented Nuclei (%) [12]: 75%
Population Healthy Nuclei (%) [12]: 18%
Population Hoechst High Intensity Objects (%) [12]: 21%
Population Membrane Permeable-Phenotype (%) [12]: 75%
Population Mitochondria Different-Phenotype (%) [12]: 75%
Population Mitotic Cells (%) [12]: 0%
Population Normal (%) [12]: 78%
Population Pyknosed Nuclei (%) [12]: 6%
Population Tubulin-Different-Phenotype (%) [12]: 75%
Total Cell Count [12]: 153
